Data set [1] in a line: Drug metabolism in mouse liver microsomes assessed as glucuronidation of compound measured as compound remaining after 30 mins by LC/MS analysis. Format: ADME. To be noted: read-out: Stability. The method, boiled down:
(§1)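 Liver microsomes (mouse or rat), 0.5 mg protein/mL, incubated at 37 °C with UDPGA (2 mM) as cofactor for glucuronidation. Parent compound remaining was quantified after 30 and 60 min and expressed as % remaining.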

Data set [2] in a line: Drug metabolism in mouse liver microsomes assessed as glucuronidation of compound measured as compound remaining after 60 mins by LC/MS analysis. The class given is ADME. As to conditions: read-out: Stability. The method, boiled down:
as §1
(In general: Liver microsomes are a subcellular fraction often used to study metabolism.)

Data set [3] can be described thus: Drug metabolism in rat liver microsomes assessed as glucuronidation of compound measured as compound remaining after 30 mins by LC/MS analysis. The class given is ADME. As to conditions: read-out: Stability. The essentials:
as §1

Data set [4] can be described thus: Drug metabolism in human liver microsomes assessed as glucuronidation of compound measured as compound remaining after 30 mins by LC/MS analysis. The class given is ADME. To be noted: read-out: Stability. The essentials: (§2)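 Human liver microsomes (0.5 mg protein/mL) incubated with compound at 37 °C in the presence of UDPGA (2 mM), with a UDPGA-free control incubation. Remaining parent compound quantified after 30 and 60 min and expressed as % remaining.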

Data set [5] is described as follows: Drug metabolism in rat liver microsomes assessed as glucuronidation of compound measured as compound remaining after 60 mins by LC/MS analysis. The class given is ADME. As to conditions: read-out: Stability. The method, boiled down:
as §1

Data set [6] is described as follows: Drug metabolism in human liver microsomes assessed as glucuronidation of compound measured as compound remaining after 60 mins by LC/MS analysis. Format: ADME. As to conditions: read-out: Stability. The method, boiled down: as §2
Data set [7] is described as follows: Oral bioavailability in CD1 mouse at 30 mg/kg. The class given is ADME, organism-based. As to conditions: in vivo.
Data set [8] can be described thus: Plasma clearance in CD1 mouse at 30 mg/kg, po and 10 mg/kg, iv. The class given is ADME, organism-based.
Another data set concerns the target D-amino-acid oxidase (Homo sapiens, UniProt P14920). Description: Inhibition of human D-amino acid oxidase.

The results in this text go back to ChEMBL document CHEMBL3351460, “Structure-Metabolism Relationships in the Glucuronidation of d-Amino Acid Oxidase Inhibitors” (ACS Med Chem Lett, 2014).

Bounds are passed on as bounds.

Chain of D-amino-acid oxidase (P14920 whole entry): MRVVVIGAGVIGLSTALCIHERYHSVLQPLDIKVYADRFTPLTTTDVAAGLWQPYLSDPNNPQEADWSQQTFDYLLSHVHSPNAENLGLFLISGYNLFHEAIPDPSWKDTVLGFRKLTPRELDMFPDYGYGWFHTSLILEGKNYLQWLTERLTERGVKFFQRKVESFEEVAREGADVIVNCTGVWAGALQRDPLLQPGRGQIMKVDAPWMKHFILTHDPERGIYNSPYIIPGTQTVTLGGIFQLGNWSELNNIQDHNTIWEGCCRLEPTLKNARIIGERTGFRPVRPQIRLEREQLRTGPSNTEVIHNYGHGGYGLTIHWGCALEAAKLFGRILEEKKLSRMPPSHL

Turning to `O=c1[nH]c2ccccc2cc1O`, the remaining at 0.5 h in data set [1] is under 1%. In addition, in data set [2], the remaining at 1 h was under 1%.

Regarding `O=c1[nH]c2c(F)cc(F)cc2n1O`, the remaining at 0.5 h in [1] was under 1%. Besides, in data set [2], the remaining at 1 h is under 1%.

As for `O=c1[nH]cc(CCc2ccccc2)cc1O`, in [1], the remaining at 0.5 h came out at 5%. Besides, in data set [2], the remaining at 1 h is 3%.

`O=c1[nH]nc(CCc2cc(F)cc(F)c2)cc1O`: the remaining at 0.5 h in data set [1] was determined as 77%; in [3], 69%; in data set [4], 81%. Moreover, the remaining at 1 h in data set [2] turned out to be 59%; in data set [5], 51%; in [6] it was 62%. Further, the bioavailability (in general, the share of a dose that reaches the circulation, judged against a reference dose that is usually intravenous) in data set [7] turned out to be 31%. The molecule also showed a clearance in [8] of 39 mL/min/kg.

Regarding `O=c1cc(CSc2ccc(Cl)c(Cl)c2)occ1O`, the remaining at 0.5 h in [1] was 20%. Besides, the remaining at 1 h in data set [2] was determined as 5%.

In the case of `O=C(O)c1cc(CCc2ccc(Cl)cc2)n[nH]1`, the remaining at 0.5 h in data set [1] was 103%. In data set [2], the remaining at 1 h is 102%. The IC50 – broadly, the concentration that gives 50% inhibition – against D-amino-acid oxidase was under 1000 nM.

Regarding `Cc1cc(C(=O)O)n[nH]1`, the remaining at 0.5 h in data set [1] is 92%. In data set [2], the remaining at 1 h stood at 78%.

For `O=c1[nH]c2cc(F)ccc2cc1O`, the remaining at 0.5 h in [1] and in data set [3] was under 1% in each case. In addition, the remaining at 1 h in data set [2] and in data set [5] was under 1% each time.

As to `Oc1noc2cc(Cl)ccc12`, the remaining at 0.5 h in data set [1] was determined as 58%. For the same molecule, the remaining at 1 h in data set [2] came out at 33%.

Regarding `O=c1[nH]c2cccc(Cl)c2cc1O`, the remaining at 0.5 h in data set [1] and in data set [3] was under 1% throughout. Also, the remaining at 1 h in [2] and in data set [5] was under 1% each time.

For `O=C(O)c1cc2sccc2[nH]1`, in [1], the remaining at 0.5 h worked out at 98%. Also, in data set [2], the remaining at 1 h came to 100%.

In the case of `O=c1oc2ccccc2cc1O` [3-HYDROXYCOUMARIN], in [1], the remaining at 0.5 h was under 1%. In addition, the remaining at 1 h in data set [2] is under 1%.
